This is an account of results in ChEMBL document CHEMBL1121770, “Substituted imidazo[2,3-alpha]pyridine-2-carbamate anthelmintics” (1981).

Format in all cases: functional
For assay [1], the system named is Mus musculus. Kind of assay: Compound was administered at 62.5 p.p.m. in the diet of mice, for percent reduction of Nematospiroides dubius in mice. In outline:
(§1)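 Mouse infection test run by Baker's method, three mice per treated group. Worm counts are averaged per mouse, and percent reduction is derived from them. Reductions below 20% are recorded as 0.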

The subject of assay [2] is Mus musculus. Kind of assay: Compound was administered at 125 p.p.m. in the diet of mice, for percent reduction of Nematospiroides dubius in mice. In outline: as §1
The subject of assay [3] is Mus musculus. Kind of assay: Compound was administered at 500 p.p.m. in the diet of mice, for percent reduction of Nematospiroides dubius in mice. The procedure, abridged:
as §1

Assay [4] deals with Mus musculus. The experiment in a line: Compound was administered at 250 p.p.m. in the diet of mice, for percent reduction of Nematospiroides dubius in mice. In outline:
as §1

In assay [5] the test system is Mus musculus. Kind of assay: Compound was administered at 1000 p.p.m. in the diet of mice, for percent reduction of Nematospiroides dubius in mice. In outline: as §1

For the molecule `CC(C)OC(=O)Nc1ccc2[nH]c(-c3cscn3)nc2c1` [CAMBENDAZOLE], the Reduction was determined as 0% in assay [1], 0% in assay [2], 100% in assay [3] and 73% in assay [4].
In the case of `COC(=O)Nc1nc2cc(C(Cl)=C(Cl)Cl)ccc2[nH]1`, the Reduction came to 57% in assay [1], 69% in assay [2] and 99% in assay [4].
Regarding `c1ccc2[nH]c(-c3cscn3)nc2c1` [THIABENDAZOLE], the Reduction in assay [2] was 0%; in assay [3], 86%; in assay [4], 26%; in assay [5], 100%.
As for `COC(=O)Nc1cn2cc(C(=O)c3ccccc3)ccc2n1`, the Reduction in assay [3] and in assay [5] was 0% in each case.
With `CCCOc1ccc2nc(NC(=O)OC)cn2c1`, the Reduction was found to be 0% in assay [1], 44% in assay [2] and 74% in assay [4].
`COC(=O)Nc1cn2ccccc2n1`: the Reduction in assay [3] came out at 0%; in assay [5], 54%.
As for `CCCSc1ccc2nc(NC(=O)OC)cn2c1`, the figures for the Reduction in assay [1], in assay [2] and in assay [4] were 0%, 74% and 100%, respectively.
As for `COC(=O)Nc1cn2cc([S+]([O-])c3ccccc3)ccc2n1` (centres undefined), the Reduction in assay [1] turned out to be 35%; in assay [2] it was 100%.
The matching figures for `COC(=O)Nc1cn2cc(C(Cl)=C(Cl)Cl)ccc2n1`: 94% and 94%.
On to `COC(=O)Nc1cn2cc(Sc3ccccc3)ccc2n1`, for which the Reduction in assay [1] was 0%; in assay [2], 38%; in assay [3], 100%; in assay [4], 98%.
